This is a sample that favours compounds with a hit; in the whole collection about 3.5% have one here.
bCat nuc transl – modulators of beta-catenin nuclear translocation; HeLa beta-catenin nuclear translocation, immunofluorescence imaging; nuclear translocation activity, % at 5 µM; 190,000 tested, 0.3% active;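 active means nuclear translocation activity above 50% at 5 µM, with a well cell count of 50 or more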;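 further: per-cell ratio of nuclear to cytoplasmic median beta-catenin stain intensity; plate controls were DMSO negative control for no effect and GSK-3 inhibitor IX positive control for full effect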
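Test system: human HeLa cell line; Doses: 5 µM primary, 0.02–20 µM confirmation; Incubation: 24 h compound exposure, 37°C; Detection: beta-catenin immunofluorescence imaging with DAPI; Read-out: beta-catenin nuclear/cytoplasmic ratio, % activation.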
MT stabilize HCS – microtubule stabilization, imaging screen | HeLa tubulin immunostaining HCS, 24 h; share of cells brighter than vehicle mean+2SD | % tubulin-high responders, % at 10 µM | 200,000 tested, 0.83% active | AID 2205;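 active means plate Z-score above 3 for both tubulin-high and condensed-nucleus cell shares, with cell loss under 80%, at 10 µM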;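 further: anti alpha tubulin signal scored within the nucleus-defined area of each cell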
Efa HMGR inh – inhibitors of class II HMG-CoA reductase from Enterococcus faecalis; purified E. faecalis HMGR, NADPH absorbance 340 nm kinetic; inhibition, % at 10 µM; 190,000 tested, 0.41% active;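 active means inhibition above a set limit, the median over all tested compounds plus 3 SD, cut at about 9.5% in these data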;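 further: enzyme runs in reverse so mevalonate oxidation gives rising NADPH absorbance; 0% = complete reaction with DMSO and 100% = background rate lacking mevalonate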
RAM network inh – inhibitors of the yeast RAM network; 190,000 tested, 1.8% active; inhibition, % at 50 µM; S. cerevisiae dse1pr::URA3 reporter, 5-FOA growth OD615, 2 d; analog-sensitive cbk1-as2 kinase mutant strain; AID 868;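 active means inhibition above a set limit, 3 SD over mean compound inhibition, cut at about 8.4% in these data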;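 further: 0% = DMSO-only wells with no growth and 100% = 10 µM 1-NA-PP1 full growth; inhibition rescues growth on 5-FOA so higher OD means more RAM inhibition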
Yeast lifespan up – yeast lifespan extension | 130,000 tested, 0.68% active | S. cerevisiae growth with nicotinamide, OD615; deaD strain in restrictive glucose medium | inhibition of the nicotinamide effect, % at 10 µM;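 active means inhibition above a set limit, placed 3 SD over the median of all compounds, cut at about 26% in these data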;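 further: 0% = nicotinamide-treated wells and 100% = cells grown without nicotinamide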
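Material: Modified budding yeast, DeaD strain | Medium: Restrictive glucose medium | Probe or stimulus: 1.5 mM nicotinamide | Dosing: Single dose 10 µM compound, 0.25% DMSO | Times: 48 h at 30 °C | Technique: OD615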
BB579 growth dn – reduces growth of yeast BB579 in restrictive medium; S. cerevisiae BB579 growth, OD615, 48 h; inhibition, % at 10 µM; 140,000 tested, 0.51% active;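 active means inhibition above a set limit, 3 SD over the mean compound inhibition, cut at about 44% in these data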
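Material: Saccharomyces cerevisiae DeaD strain BB579, replicative lifespan model yeast; buffer or medium: CSMM-D restrictive synthetic medium containing dextrose (glucose); compound: 10 µM single dose, DMSO 0.25%; timing: 48 h compound exposure at 30 °C after 4 h preincubation; signal: turbidity as optical density at 615 nm; benchmarks: positive control amphotericin B 10 µg/mL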
An asterisk follows results filed as active; . = not tested or not shown.

SMILES	bCat nuc transl	MT stabilize HCS	Efa HMGR inh	RAM network inh	Yeast lifespan up	BB579 growth dn
CC1(C)Cc2nc3sc4c(=O)n(CC(N)=O)cnc4c3cc2CO1	-2.4	2.2	0.7	1.9	-14.3	-35.6
C(=N\c1ncnc2sccc12)/NOCc1ccccc1	0.3	0.7	2.4	-0.9	-3.2	70.1*
CCOC(=O)C1=C(O)/C(=C/c2cn(CC(=O)N3CCCC3)c3ccccc23)SC1=Nc1ccccc1	-1.2	2.6	5.0	9.1*	.	-50.5
COc1ccc(OC)c(S(=O)(=O)NC(N)=NCCc2ccccc2OC)c1	-0.4	1.5	-1.9	0.0	.	.
Cc1cc(S(=O)(=O)N(Cc2ccc(C(C)(C)C)cc2)Cc2cccs2)ccc1-n1cnnn1	3.6	4.1	-3.0	9.3*	3.8	-18.1
Cc1cc(OC(=O)c2ccc(S(=O)(=O)N(C)C)cc2)c([N+](=O)[O-])c(=O)[nH]1	-3.9	3.1	-4.1	0.8	.	.
CCCCCOc1ccc(Br)cc1CSC(=N)N	89.1*	13.6	-1.6	1.3	-2.2	-30.9
O=C(NCC1CCCO1)c1ccc(C(=O)NCC2CCCO2)cc1 (stereo not drawn)	-0.3	2.5	-3.2	3.0	-13.7	-15.6
COC(=O)c1cc(=O)n(CCc2ccc(OC)cc2)c(=Nc2ccc(F)c(Cl)c2)s1	.	13.6	-5.1	9.5*	2.8	25.0
Cc1ccccc1/C=N/Nc1nc2ccccc2c(=O)n1O	-0.8	.	.	.	.	.
Cc1cccc(N2C(=O)C(Oc3ccc(Cl)cc3Cl)C2C=O)c1C (stereo not drawn)	0.7	1.9	4.1	3.8	50.6*	-27.2
CC1CCN(S(=O)(=O)c2ccc3ncn(CC(=O)N4CCN(C)CC4)c(=O)c3c2)CC1	-0.6	4.4	-3.4	1.9	.	.
O=C(c1c[nH]c(C(=O)C(Cl)(Cl)Cl)c1)c1ccccc1Cl	0.1	1.4	2.3	-0.9	90.2*	67.3*
Cc1ccc(Cl)cc1N1CCN(C(=O)Cc2csc(Nc3nc(=S)[nH]c4ccccc34)n2)CC1	-0.9	9.5*	-1.6	3.2	.	.
CC(=O)c1ccc(N2CCN(C(=O)Cc3n[nH]c(=O)c4ccccc34)CC2)cc1	-0.3	4.5	13.5*	5.7	.	.
COc1ccc(S(=O)(=O)N(C)c2ccc(C(=O)N3CCC(C(N)=O)CC3)cc2)cc1	0.4	2.8	-5.3	0.9	-8.8	-6.2
CN1C(=O)C2(N=c3ccccc3=N2)c2ccccc21	-11.8	5.7	-4.3	0.9	-34.8	57.2*
COc1ccc(CN(CC(=O)NC2CCCC2)C(=O)c2ccc(-c3ccccc3)[nH]2)cc1	0.2	6.3	1.4	8.8*	.	.
Cc1ccc(-c2nnn(CCC(=O)NC3CCCC3)n2)cc1	-2.0	2.4	-2.5	0.9	-5.6	1.1
Cc1cc(NC(=O)c2cc(-c3ccncc3)nc3c(C)cccc23)no1	.	36.6*	0.5	5.1	-25.4	-7.9
CC(=O)c1ccccc1OC(=O)CCN1C(=O)C2C3C=CC(C4CC34)C2C1=O (stereo not drawn)	-5.1	3.2	-2.8	0.8	.	.
CC(C)c1ccc(C2NC(=S)NC3=C2C(=O)CC(C)(C)C3)cc1 (stereo not drawn)	2.5	4.9	-7.3	3.6	3.4	-9.3
Cc1ccc(C)c(SCC(=O)Nc2cc(C)nn2-c2ccc(F)cc2)c1	-1.1	4.4	-1.7	8.6*	0.8	-9.4
O=C1c2ccccc2-c2onc3ccc(NCCCn4ccnc4)c1c23	13.5	4.4	-0.3	37.9*	79.7*	-44.4
CCN(CC)S(=O)(=O)c1ccc2c(c1)N(CC(=O)Nc1cccnc1Cl)C(=O)CO2	-1.9	3.6	2.2	1.6	.	.
SMILES	bCat nuc transl	MT stabilize HCS	Efa HMGR inh	RAM network inh	Yeast lifespan up	BB579 growth dn
COc1ccc([C@@H]2[C@@H](C(=O)C(C)(C)C)N3N=Cc4ccccc4[C@@H]3C23C(=O)OC(C)(C)OC3=O)cc1OC	-1.0	2.5	-5.2	0.2	22.9	-2.9
CC1CCN(C(=O)C2CCN(S(=O)(=O)c3cc(Cl)ccc3Cl)CC2)CC1	-1.2	.	.	.	.	.
CCOc1ccc(NC(=O)Cn2nnc(-c3ccccc3NC(=O)CC)n2)cc1	0.9	4.3	-0.6	0.1	-15.2	-44.0
O=C(NC1CCCCC1)C(=S)NC1CCCCC1	-0.4	3.3	5.5	2.5	.	.
CC(c1ccccc1)C1CC(=O)N(c2cc(Cl)ccn2)C1=O (stereo not drawn)	-1.5	.	.	.	.	.
Cc1ccc(C(=O)n2nc(C#N)c(C#N)c2N)cc1	-1.1	.	.	.	.	.
Cc1[nH]n(C)c(=O)c1[N+](=O)[O-]	0.6	.	.	.	.	.
